RAD54 inh: inhibitors of human RAD54 branch migration; Q92698; RAD54 Holliday junction branch migration, FAM/BHQ fluorescence; inhibition, % at 10.4 µM; actives 0.14% (n = 360,000); AID 602329;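 active = mean normalized replicate activity at least 40 and at least half of replicates scoring 40 or more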;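 note: inhibitors cause a drop in the FAM fluorescence signal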
Target sequence (Q92698 whole entry, looked up): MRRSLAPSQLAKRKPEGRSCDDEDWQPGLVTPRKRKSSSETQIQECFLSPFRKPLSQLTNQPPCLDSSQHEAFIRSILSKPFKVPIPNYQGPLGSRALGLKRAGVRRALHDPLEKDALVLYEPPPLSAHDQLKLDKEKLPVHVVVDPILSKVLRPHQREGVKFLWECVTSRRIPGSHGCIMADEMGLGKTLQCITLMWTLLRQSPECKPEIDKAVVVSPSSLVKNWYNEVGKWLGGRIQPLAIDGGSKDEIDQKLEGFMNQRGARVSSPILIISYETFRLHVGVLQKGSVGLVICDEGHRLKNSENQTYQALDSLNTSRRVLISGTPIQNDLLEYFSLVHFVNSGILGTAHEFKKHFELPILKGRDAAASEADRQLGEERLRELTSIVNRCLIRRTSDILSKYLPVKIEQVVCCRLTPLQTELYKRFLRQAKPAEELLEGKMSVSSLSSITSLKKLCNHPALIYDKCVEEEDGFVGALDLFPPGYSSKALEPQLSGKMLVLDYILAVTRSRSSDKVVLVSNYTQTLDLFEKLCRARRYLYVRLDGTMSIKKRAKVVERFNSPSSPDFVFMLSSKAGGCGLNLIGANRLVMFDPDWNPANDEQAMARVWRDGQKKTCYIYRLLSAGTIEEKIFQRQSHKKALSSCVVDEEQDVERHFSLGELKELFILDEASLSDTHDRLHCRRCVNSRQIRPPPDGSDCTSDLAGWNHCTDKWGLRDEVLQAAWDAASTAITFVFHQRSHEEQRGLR
RAD52 inh: RAD52 (human) annealing inhibition; AID 651710; inhibition, % at 18.7 µM; P43351; recombinant RAD52 DNA annealing, FRET fluorescence; actives 0.46% (n = 360,000);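 active = every replicate showing at least 50% inhibition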
PAX8 inh HTS: PAX8 transcriptional activity inhibition | RMG-I TPO-luciferase reporter, SteadyGlo, 24 h | inhibition, % at 12.6 µM | actives 1.2% (n = 360,000) | AID 652154;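 active = mean replicate inhibition at least 60% with every replicate also reaching 60%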;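 note: luciferase light reporting Pax8 driven TPO promoter activity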
FN deposit inh: fibronectin deposition inhibition. AH1F fibroblasts, Alexa488-fibronectin deposition fluorescence, overnight. inhibition, % at 12.6 µM. actives 0.086% (n = 350,000). AID 743247;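 active = mean inhibition across replicates of 30% or more, regardless of how many single replicates reach that level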
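Material: AH1F fibroblasts assembling fluorescent fibronectin matrix; amount: 10000 AH1F cells/well; medium: DMEM, 2% serum; reagent: Alexa488-fibronectin, 24 nM final in well; dosing: single compound dose, delivered by pin transfer; incubation: 1 h adhesion, overnight exposure; detection: fluorescence after three HBSS washes, excitation 485 nm, emission 525 nm; measure: fibronectin deposition inhibition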
Each line names hits and unclear results; the compound was inactive in the other large screens. Compounds with a hit are over-represented: about 1.3% of the library has one in this group of screens.

CS(=O)(=O)Cc1ccc(C(=O)NC2CCN(Cc3ccccc3)C2)cc1 (centres undefined)	none
O=C(NCc1nnnn1-c1ccc(F)cc1)c1ccc2c(c1)OCO2	none
C=CCNC(=O)[C@@H]1[C@H]2C(=O)O[C@H](c3ccccc3)[C@H](c3ccccc3)N2[C@H](c2ccccc2OCCO)[C@@]12C(=O)N(C(=O)OCCOC)c1ccc(C#CC3=CCCCC3)cc12	PAX8 inh HTS 68 (no result: FN deposit inh)
C[C@H](O)C#Cc1ccc([C@H]2[C@H]3CN(C(=O)Nc4ccccc4)CCCCN3[C@H]2CO)cc1	PAX8 inh HTS 69 (no result: FN deposit inh)
C[C@H](CO)N1C[C@H](C)[C@H](CN(C)Cc2ccncc2)OCc2ccccc2-c2c(n(C)c3ccccc23)C1=O	none
CCN1CCCC1CNC(=O)c1ccc2c(c1)NC(=O)/C(=C\c1ccccc1Cl)S2 (centres undefined)	none
O=C(COC(=O)/C(=C/c1cccs1)c1cccs1)NC(c1ccccc1)c1ccccc1	PAX8 inh HTS 93 (no result: RAD52 inh)
C#CCN(C[C@@H]1[C@@H](OC(=O)NCC2CCCCC2)[C@@H](OC(=O)NCC2CCCCC2)Cn2c(=O)ccc(=O)n21)S(=O)(=O)c1ccc(C)cc1	PAX8 inh HTS 116
COc1ccc(-n2nc3c(N4CCC(C(=O)NCc5cccc(C)c5)CC4)nnc(C)c3c2C)cc1	PAX8 inh HTS 102
Cc1noc(C)c1NC(=O)N(C)C[C@H]1OCCCC[C@H](C)Oc2ccc(NC(=O)c3ccncc3)cc2C(=O)N([C@H](C)CO)C[C@@H]1C	none (no result: FN deposit inh)
C[C@@H]1CN([C@H](C)CO)C(=O)Cc2cc(NC(=O)CCCCCC(=O)Nc3ccccc3N)ccc2O[C@@H]1CN(C)Cc1ccc(C(F)(F)F)cc1	PAX8 inh HTS 69
CC12C=CC(=O)C=C1CCC1C2CCC2(C)C(C(=O)CO)CCC12 (centres undefined)	none (no result: RAD54 inh)
O=c1cc(CN2CCN(c3ccccn3)CC2)nc2sccn12	none (no result: RAD54 inh, FN deposit inh)
Cc1ccc(S(=O)(=O)Nc2ccc3c(c2)C(=O)N([C@@H](C)CO)C[C@H](C)[C@H](CN(C)Cc2ccc(C(F)(F)F)cc2)OCCCC[C@H](C)O3)cc1	PAX8 inh HTS 108
CC[C@@H](C)[C@H](CNC)NC[C@@H](Cc1cccc2ccccc12)NCCc1cccc(C(F)(F)F)c1	PAX8 inh HTS 102.7
C[C@@H]1CN([C@H](C)CO)C(=O)c2cc(NS(=O)(=O)c3ccc(F)cc3)ccc2O[C@@H](C)CCCCO[C@@H]1CN(C)Cc1ccccc1	PAX8 inh HTS 106
CC(C)CC#Cc1ccc([C@@H]2[C@H]3CN(C(=O)Nc4ccccc4)CCCCN3[C@H]2CO)cc1	PAX8 inh HTS 74
NC(=O)NC(=O)COC(=O)c1ccc2c(c1)C(=O)N(Cc1ccccc1)C2=O	none
C[C@@H]1CCCCO[C@H](CN(C)C(=O)Nc2cccc3ccccc23)[C@H](C)CN([C@@H](C)CO)C(=O)c2cc(NS(=O)(=O)c3ccc(F)cc3)ccc2O1	none
COc1cc(NC(=O)c2cc3cccc(OC)c3o2)cc(C(=O)Nc2cccc(C(F)(F)F)c2)c1	PAX8 inh HTS 92
O=C(CCS(=O)(=O)c1ccccc1)Nc1nnc(C(F)(F)F)s1	none (no result: RAD54 inh)
C[C@@H]1CN([C@@H](C)CO)C(=O)c2ccccc2-c2ccccc2CO[C@@H]1CN(C)Cc1ccc(C(=O)O)cc1	none (no result: PAX8 inh HTS)
CCOc1ccc(CN(C)C(=O)CN2C(=O)NC3(CCCc4ccccc43)C2=O)cc1 (centres undefined)	none
Cc1ccc(-c2cc(C(=O)N/N=C/C(Br)=C/c3ccccc3)n[nH]2)o1	PAX8 inh HTS 74 (no result: RAD54 inh)
O=C(Nc1cccc(-c2cnc3ccccc3n2)c1)c1cccc(NC(=O)c2ccco2)c1	PAX8 inh HTS 72 (no result: RAD52 inh)
C[C@H](CO)N1C[C@H](C)[C@@H](CN(C)S(=O)(=O)c2cn(C)cn2)OCCCC[C@H](C)Oc2ccc(NC(=O)CCCN(C)C)cc2C1=O	none (no result: FN deposit inh)
CCNC(=O)N(CC)C[C@H]1N[C@@](C)(C(=O)OC)[C@H]2C(=O)N(C)C(=O)[C@@H]12	none
COc1ccc(C#Cc2ccc3c(c2)[C@]2(C(=O)N3)[C@H](c3ccccc3OCCO)N3[C@H](c4ccccc4)[C@H](c4ccccc4)OC(=O)[C@H]3[C@@H]2C(=O)NC[C@H](O)c2ccccc2)cc1	PAX8 inh HTS 89 (no result: FN deposit inh)
N#CCCNC(=O)Cn1c(COc2ccc(Cl)cc2)nc2ccccc21	PAX8 inh HTS 70
CC(NC1CCCC1)c1ccccc1 (centres undefined)	none
Cc1ccc(Nc2nc(N)nc(CCl)n2)c(C)c1	PAX8 inh HTS 106 (no result: RAD54 inh)
Cc1ccc(S(=O)(=O)Nc2ccc3c(c2)C(=O)N([C@H](C)CO)C[C@@H](C)[C@H](CN(C)S(=O)(=O)c2ccc(F)cc2)OCCCC[C@@H](C)O3)cc1	none (no result: FN deposit inh)
C[C@@H]1CCCCO[C@@H](CN(C)C(=O)Nc2ccc3c(c2)OCO3)[C@@H](C)CN([C@@H](C)CO)C(=O)c2cc(NC(=O)Nc3ccc(F)cc3)ccc2O1	none (no result: FN deposit inh)
CC(C)(c1ccccc1)c1ccc(OCC(O)CNC2CCN(Cc3ccccc3)CC2)cc1 (centres undefined)	PAX8 inh HTS 80
COc1cccc(C(Nc2ccccc2)c2ccc3ccc(C)nc3c2O)c1 (centres undefined)	PAX8 inh HTS 66.3 (no result: RAD54 inh)
O=C(NCCN1CCCCCC1)C1CCN(S(=O)(=O)N2CCOCC2)CC1	none (no result: RAD52 inh, PAX8 inh HTS, FN deposit inh)
Cc1nc(Nc2ccncc2)c2oc3ccccc3c2n1	none (no result: RAD54 inh, PAX8 inh HTS, FN deposit inh)
Cc1sc2ncnc(N3CCC(C(=O)N(C)CC(=O)Nc4ccc(Cl)c(C(F)(F)F)c4)CC3)c2c1C	PAX8 inh HTS 78
C[C@H](O)C#Cc1cnc2c(c1)C(=O)N([C@H](C)CO)C[C@H](C)[C@H](CN(C)Cc1ccc(-c3ccccc3)cc1)O2	PAX8 inh HTS 87
Cc1ccc(S(=O)(=O)Nc2ccc3c(c2)C(=O)N([C@H](C)CO)C[C@@H](C)[C@H](CN(C)Cc2ccc(C(F)(F)F)cc2)OCCCC[C@H](C)O3)cc1	PAX8 inh HTS 116
CCC(C)NC(=O)c1cc(-c2cccs2)nc2ccccc12 (centres undefined)	none
N/C(=N\OC(=O)c1ccc2ccccc2c1)c1ccncc1	none
CC(C)(C)c1ccccc1OCC(=O)NCCCn1ccnc1	none
COc1ccc([Si](C)(C)[C@@H]2[C@@H](CC(=O)N(CCO)Cc3ccccc3)O[C@]3(C(=O)N(C)c4ccccc43)[C@H]2C)cc1	none (no result: FN deposit inh)
O=C(Nc1ccc(C(F)(F)F)cc1)Nc1ccc2c(c1)[C@H]1C[C@@H](CC(=O)N3CCc4ccccc4C3)O[C@H](CO)[C@H]1O2	PAX8 inh HTS 98
C[C@@H]1CN([C@@H](C)CO)C(=O)c2cccc(NC(=O)Nc3ccccc3)c2O[C@@H]1CN(C)Cc1ccc(C(=O)Nc2ccccc2N)cc1	PAX8 inh HTS 68 (no result: FN deposit inh)
CSC(=S)NN=C(C)c1cccc(C)n1	PAX8 inh HTS 76 (no result: RAD54 inh)
CC(=O)NC(c1ccc(C(C)C)cc1)c1ccc2cccnc2c1O (centres undefined)	PAX8 inh HTS 94.9
Oc1cccc(C(Nc2nccs2)c2ccc3cccnc3c2O)c1 (centres undefined)	PAX8 inh HTS 74.6 (no result: RAD54 inh)
COc1ccc(N2CCN(C(=O)COC(=O)c3cnccn3)CC2)cc1	none (no result: PAX8 inh HTS)
COc1ccc([Si](C)(C)[C@@H]2[C@@H](CCO)O[C@]3(C(=O)N(C)c4ccccc43)[C@H]2C)cc1	PAX8 inh HTS 81 (no result: FN deposit inh)
CCN(CC)S(=O)(=O)c1cc(OC)ccc1N=Nc1ccc(O)c2ncccc12	PAX8 inh HTS 96.3
COC(=O)C[C@@H]1C[C@@H]2c3cc(N(C)C)ccc3O[C@@H]2[C@H](CO)O1	none
Cc1cccc(Nc2nc(N)nc(CCl)n2)c1C	PAX8 inh HTS 125
O=C(N/N=C/c1c(O)ccc2ccccc12)c1cccc(C(F)(F)F)c1	PAX8 inh HTS 70 (no result: RAD54 inh, RAD52 inh, FN deposit inh)
Cc1cccc(-c2ncc(CN3CCN(CCC(C)C)C(CCO)C3)cn2)c1 (centres undefined)	none (no result: RAD54 inh)
Cc1noc(C)c1S(=O)(=O)Nc1ccc2c(c1)C(=O)N([C@H](C)CO)C[C@H](C)[C@H](CN(C)Cc1ccc(C(F)(F)F)cc1)OCCCC[C@@H](C)O2	none (no result: FN deposit inh)
CN1CCCC1CCNc1ccc2oc3ccccc3c(=O)c2c1 (centres undefined)	none (no result: RAD54 inh)
COc1ccc([N+](=O)[O-])cc1C(=O)NC1CCN(Cc2ccccc2)CC1	none
O=C1O[C@H](c2ccccc2)[C@H](c2ccccc2)N2[C@H]1[C@@H](C(=O)N1CCCCCCC1)[C@]1(C(=O)Nc3ccc(C#CC4(O)CCCCCC4)cc31)[C@H]2c1ccc(OCCO)cc1	none (no result: FN deposit inh)
